Experimental data taken from ChEMBL document CHEMBL2311466, “Synthesis and antibacterial and antifungal evaluation of some chalcone based sulfones and bisulfones” (2013).
Converted amounts (≈) assume the structure as drawn.

How the values were obtained:
[1] = test system: Pseudomonas aeruginosa; test: Antimicrobial activity against Pseudomonas aeruginosa after 12 to 18 hrs by micro-well dilution method; assay type: functional
How it was run: (§1)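 Clinical isolates were tested by broth micro-well dilution per NCCLS, in triplicate. Stocks were 10 mg/ml in DMSO, with a 1 mg/ml working solution in methanol. Two-fold serial dilutions ran across 10 wells. Cultures were grown to log phase in Luria Bertani or nutrient broth for 12-18 h at 37 °C and adjusted by OD600 to 10⁷ cfu per well. MIC is the lowest concentration preventing visible growth. Ampicillin and kanamycin served as reference drugs.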

[2] = test system: Bacillus subtilis; test: Antimicrobial activity against Bacillus subtilis after 12 to 18 hrs by micro-well dilution method; assay type: functional; how it was run: as §1
[3] = test system: Candida albicans; test: Antifungal activity against Candida albicans after 12 to 18 hrs by micro-well dilution method; assay type: functional
How it was run: (§2)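 Broth micro-well dilution per NCCLS, in triplicate. Compounds were stocked at 10 mg/ml in DMSO and diluted to a 1 mg/ml working solution in methanol. Two-fold serial dilutions ran across 10 wells of medium. Clinical isolates were subcultured on Sabouraud dextrose agar at 37 °C for 48-72 h. Cultures were grown in yeast/peptone/D-glucose medium for 12-18 h at 37 °C and sized by OD600 to 10⁴ cfu per well. MIC is the lowest concentration with no visible growth. Amphotericin-B and nystatin served as reference drugs.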

[4] = test system: Staphylococcus aureus; test: Antimicrobial activity against Staphylococcus aureus after 12 to 18 hrs by micro-well dilution method; assay type: functional; how it was run: as §1
[5] = test system: Salmonella typhimurium; test: Antimicrobial activity against Salmonella typhimurium after 12 to 18 hrs by micro-well dilution method; assay type: functional, Salmonella enterica subsp. enterica serovar Typhimurium; conditions: Salmonella enterica; how it was run: as §1
[6] = test system: Aspergillus niger; test: Antifungal activity against Aspergillus niger after 12 to 18 hrs by micro-well dilution method; assay type: functional; how it was run: as §2
[7] = test system: Candida albicans; test: Antifungal activity against Candida albicans after 12 to 18 hrs by broth microdilution method; assay type: functional
How it was run: (§3)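 Clinical isolate from a medical college microbiology department, subcultured on Sabouraud dextrose agar at 37 °C for 48–72 h. Liquid culture was grown in yeast/peptone/D-glucose medium for 12–18 h at 37 °C, then diluted by OD600 to 10⁴ cfu/100 per well. Compounds were made as a 10 mg/ml DMSO stock and a 1 mg/ml methanol working solution. Twofold serial dilutions ran across 10 wells, in triplicate, per NCCLS micro-well dilution. MIC was the lowest concentration with no visible growth.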

[8] = test system: Aspergillus niger; test: Antifungal activity against Aspergillus niger after 12 to 18 hrs by broth microdilution method; assay type: functional; how it was run: as §3

| Molecule | MIC [1] | MIC [2] | MIC [3] | MIC [4] | MIC [5] | MIC [6] | MIC [7] | MIC [8] |
| --- | --- | --- | --- | --- | --- | --- | --- | --- |
| O=C(CC(c1ccc(Cl)cc1)S(=O)(=O)c1ccccc1)CC(c1ccc(Cl)cc1)S(=O)(=O)c1ccccc1 (stereo not drawn) | 250 µg/mL (≈ 425 µM) | 31.2 µg/mL (≈ 53.2 µM) | 1.95 µg/mL (≈ 3.32 µM) | 250 µg/mL (≈ 425 µM) | 15.6 µg/mL (≈ 26.6 µM) | 125 µg/mL (≈ 213 µM) | – | – |
| C[C@@H]1[C@H](O)[C@@H](C)/C=C/C=C/C=C/C=C/C=C/C=C/C=C/[C@H](O[C@@H]2O[C@H](C)[C@@H](O)[C@H](N)[C@@H]2O)C[C@@H]2O[C@](O)(C[C@@H](O)C[C@@H](O)[C@H](O)CC[C@@H](O)C[C@@H](O)CC(=O)O[C@H]1C)C[C@H](O)[C@H]2C(=O)O [AMPHOTERICIN B] | – | – | – | – | – | – | 15.6 µg/mL (≈ 16.9 µM) | 500 µg/mL (≈ 541 µM) |
| O=C(CC(c1ccccc1)S(=O)(=O)c1ccccc1)c1ccc(Br)cc1 (stereo not drawn) | 62.5 µg/mL (≈ 146 µM) | 62.5 µg/mL (≈ 146 µM) | 125 µg/mL (≈ 291 µM) | 125 µg/mL (≈ 291 µM) | 250 µg/mL (≈ 582 µM) | 62.5 µg/mL (≈ 146 µM) | – | – |
| O=C(CC(c1ccccc1)S(=O)(=O)c1ccccc1)CC(c1ccccc1)S(=O)(=O)c1ccccc1 (stereo not drawn) | 62.5 µg/mL (≈ 121 µM) | 125 µg/mL (≈ 241 µM) | 250 µg/mL (≈ 482 µM) | 62.5 µg/mL (≈ 121 µM) | 250 µg/mL (≈ 482 µM) | 125 µg/mL (≈ 241 µM) | – | – |
| O=C(CC(c1ccccc1)S(=O)(=O)c1ccccc1)c1ccccc1 (stereo not drawn) | 125 µg/mL (≈ 357 µM) | 31.2 µg/mL (≈ 89.2 µM) | 3.9 µg/mL (≈ 11.1 µM) | 62.5 µg/mL (≈ 178 µM) | 1.95 µg/mL (≈ 5.56 µM) | 7.81 µg/mL (≈ 22.3 µM) | – | – |
| NYSTATIN | – | – | – | – | – | – | 7.81 µg/mL | 7.81 µg/mL |
| COc1ccc(C(CC(=O)c2ccc(Br)cc2)S(=O)(=O)c2ccccc2)cc1OC (stereo not drawn) | 62.5 µg/mL (≈ 128 µM) | 62.5 µg/mL (≈ 128 µM) | 15.6 µg/mL (≈ 31.9 µM) | 62.5 µg/mL (≈ 128 µM) | 1.95 µg/mL (≈ 3.98 µM) | 15.6 µg/mL (≈ 31.9 µM) | – | – |
| O=C(CC(c1ccc(Cl)cc1)S(=O)(=O)c1ccccc1)c1ccc(Cl)cc1 (stereo not drawn) | 125 µg/mL (≈ 298 µM) | 15.6 µg/mL (≈ 37.2 µM) | 31.2 µg/mL (≈ 74.5 µM) | 250 µg/mL (≈ 596 µM) | 125 µg/mL (≈ 298 µM) | 15.6 µg/mL (≈ 37.2 µM) | – | – |
| COc1ccc(C(CC(=O)CC(c2ccc(OC)cc2)S(=O)(=O)c2ccccc2)S(=O)(=O)c2ccccc2)cc1 (stereo not drawn) | 125 µg/mL (≈ 216 µM) | 31.2 µg/mL (≈ 54 µM) | 125 µg/mL (≈ 216 µM) | 250 µg/mL (≈ 432 µM) | 62.5 µg/mL (≈ 108 µM) | 125 µg/mL (≈ 216 µM) | – | – |
| O=C(CC(c1ccc(Cl)cc1)S(=O)(=O)c1ccccc1)c1ccccc1 (stereo not drawn) | 62.5 µg/mL (≈ 162 µM) | 62.5 µg/mL (≈ 162 µM) | 1.95 µg/mL (≈ 5.07 µM) | 125 µg/mL (≈ 325 µM) | 125 µg/mL (≈ 325 µM) | 125 µg/mL (≈ 325 µM) | – | – |
| Cc1ccc(C(CC(=O)CC(c2ccc(C)cc2)S(=O)(=O)c2ccccc2)S(=O)(=O)c2ccccc2)cc1 (stereo not drawn) | 62.5 µg/mL (≈ 114 µM) | 62.5 µg/mL (≈ 114 µM) | 1.95 µg/mL (≈ 3.57 µM) | 62.5 µg/mL (≈ 114 µM) | 31.2 µg/mL (≈ 57.2 µM) | 31.2 µg/mL (≈ 57.2 µM) | – | – |
| NC[C@H]1O[C@H](O[C@H]2[C@H](O)[C@@H](O[C@H]3O[C@H](CO)[C@@H](O)[C@H](N)[C@H]3O)[C@H](N)C[C@@H]2N)[C@H](O)[C@@H](O)[C@@H]1O [KANAMYCIN] | 250 µg/mL (≈ 516 µM) | 7.81 µg/mL (≈ 16.1 µM) | – | 500 µg/mL (≈ 1030 µM) | 15.6 µg/mL (≈ 32.2 µM) | – | – | – |
| O=C(CC(c1cccc([N+](=O)[O-])c1)S(=O)(=O)c1ccccc1)c1ccc(Cl)cc1 (stereo not drawn) | 62.5 µg/mL (≈ 145 µM) | 62.5 µg/mL (≈ 145 µM) | 1.95 µg/mL (≈ 4.54 µM) | 125 µg/mL (≈ 291 µM) | 62.5 µg/mL (≈ 145 µM) | 62.5 µg/mL (≈ 145 µM) | – | – |
| CC1(C)S[C@@H]2[C@H](NC(=O)[C@H](N)c3ccccc3)C(=O)N2[C@H]1C(=O)O [AMPICILLIN] | 125 µg/mL (≈ 358 µM) | 250 µg/mL (≈ 715 µM) | – | 500 µg/mL (≈ 1430 µM) | 125 µg/mL (≈ 358 µM) | – | – | – |
| COc1cc(C(CC(=O)c2ccc(Br)cc2)S(=O)(=O)c2ccccc2)cc(OC)c1OC (stereo not drawn) | 125 µg/mL (≈ 241 µM) | 31.2 µg/mL (≈ 60.2 µM) | 3.9 µg/mL (≈ 7.51 µM) | 125 µg/mL (≈ 241 µM) | 1.95 µg/mL (≈ 3.75 µM) | 7.81 µg/mL (≈ 15 µM) | – | – |
